# CTSL1 counter = cathepsin L1 inhibition, PFM18AAP counter-screen; AID 1906; 300,000 compounds, 0.49% hits; inhibition, % at 5.96 µM; recombinant F. hepatica cathepsin L1, Z-Leu-Arg-MCA fluorescence;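 active means inhibition above the mean of all tested compounds plus 3 SD, set per screening campaign, cut at about 17% in these data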;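 further: 0% = plate median of test compound wells and 100% = 1 µM Z-Phe-Ala-diazomethylketone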
# HDAC3 inh = blocks human histone deacetylase 3; recombinant HDAC3, fluorogenic peptide/trypsin coupled, fluorescence; inhibition, % at 8.3 µM; 320,000 compounds, 0.15% hits; in the data active means inhibition above about 26%, passing the limit was not always enough; inconclusive means no clear call, values can overlap the other calls
# Target sequence (O15379 whole entry, looked up): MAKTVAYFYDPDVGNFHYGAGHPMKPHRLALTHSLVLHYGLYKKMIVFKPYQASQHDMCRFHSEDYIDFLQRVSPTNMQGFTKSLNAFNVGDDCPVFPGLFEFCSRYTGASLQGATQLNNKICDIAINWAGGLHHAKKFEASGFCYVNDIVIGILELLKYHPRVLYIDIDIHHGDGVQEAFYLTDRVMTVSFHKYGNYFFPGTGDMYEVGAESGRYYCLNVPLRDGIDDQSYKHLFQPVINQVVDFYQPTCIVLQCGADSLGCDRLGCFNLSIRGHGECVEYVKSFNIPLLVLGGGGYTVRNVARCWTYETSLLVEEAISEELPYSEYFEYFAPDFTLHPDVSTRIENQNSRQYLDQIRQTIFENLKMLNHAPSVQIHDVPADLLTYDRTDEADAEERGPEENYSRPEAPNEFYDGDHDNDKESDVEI
# FXN GAA850 act = increases GAA850 frataxin promoter reporter activity; AID 540364; HEK293 lucGAA850 FXN promoter luciferase reporter, 24 h; percent of 10 µM SAHA response; 360,000 compounds, 0.56% hits; activation, % at 6 µM;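 active means activation above the average of all compounds screened plus 3 SD, cutoff fixed separately per campaign, cut at about 7.5% in these data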;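 further: 0% = DMSO wells and 100% = 10 µM SAHA wells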
# PfM18AAP inh = blocks P. falciparum M18 aspartyl aminopeptidase | recombinant PfM18AAP, H-Glu-NHMec fluorogenic cleavage | inhibition, % at 7.35 µM | 290,000 compounds, 1.2% hits | AID 1822;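 active means inhibition above the campaign mean inhibition over all tested compounds plus 3 SD, cut at about 28% in these data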;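 further: 0% = plate median of test compound wells and 100% = 2 mM ZnCl2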
# SENP1 FRET inh = inhibitors of human SENP1 SUMO protease catalytic domain; AID 624204; inhibition, % at 10 µM; Q9P0U3; recombinant SENP1 catalytic domain, CyPet-SUMO1-YPet FRET cleavage; 360,000 compounds, 0.21% hits;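 active means inhibition at least 30% at 10 µM, raw YFP signal under a set limit, fluorescence ratio 0.5 to 1.5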;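 further: 0% = enzyme with DMSO and 100% = no enzyme wells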
# Target sequence (Q9P0U3 419-644 limits assumed): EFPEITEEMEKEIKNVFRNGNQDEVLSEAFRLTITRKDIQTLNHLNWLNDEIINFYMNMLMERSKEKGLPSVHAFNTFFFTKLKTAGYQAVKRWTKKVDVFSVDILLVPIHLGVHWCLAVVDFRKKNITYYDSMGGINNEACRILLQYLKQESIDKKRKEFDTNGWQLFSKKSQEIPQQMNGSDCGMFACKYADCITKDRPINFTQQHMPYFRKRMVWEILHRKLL
#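 Compound: 10 µM single point, 0.5% DMSO; Test system: hSENP1 catalytic domain, recombinant; Timing: 50 min reaction at room temperature; Technique: FRET, CFP and YFP emission; Control set: no-enzyme wells low, DMSO-plus-enzyme wells high control.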
# AHR act = activates the human aryl hydrocarbon receptor | P35869 | AHR-responsive luciferase reporter cells, luminescence | activation, % at 5 µM | 320,000 compounds, 2.5% hits; in the data active means activation above about 47%;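 further: 0% = vehicle wells and 100% = reference agonist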
# AHR act confirm = human AHR activation, confirmation | shares compounds with AHR act | human cells, AHR-responsive luciferase reporter, luminescence | activation, % at 9 µM | 2,300 compounds, 87% hits; in the data active means activation above about 49%;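 further: HepG2 hepatoma cells carrying a DRE-driven firefly luciferase reporter; 0% = vehicle wells and 100% = reference agonist wells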
# PXR act counter = activates human PXR in AHR activator counter-screen | cell-based PXR reporter, luciferase luminescence | activation, % at 11.6 µM | 2,300 compounds, 88% hits | shares compounds with AHR act; in the data active means activation above about 11%;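 further: human hepatoma DPX-2 cells expressing full-length human PXR; 0% = DMSO and 100% = reference agonist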
# * hit, by the source's call; ? = inconclusive; . = no result shown. Hits are enriched below; roughly 4.2% of the tested compounds scored in any of these assays.
SMILES,CTSL1 counter,HDAC3 inh,FXN GAA850 act,PfM18AAP inh,SENP1 FRET inh,AHR act,AHR act confirm,PXR act counter
Cc1ccc2c(c1)c1nc3ccccc3nc1n2C,2.7,1.7,6.7,9.3,-25.8,88.3*,117.0*,.
O=C(Nc1ccccc1-c1ccccc1)c1ccc(=O)[nH]n1,-2.1,-4.3,3.5,1.3,0.0,16.0,.,.
Cn1c(/C=C/c2cccc([N+](=O)[O-])c2)nc2ccccc2c1=O,-2.2,0.6,1.2,-2.6,3.2,92.9*,-0.4,11.7*
COc1cc(NC(=O)C/C(C)=N/NC(=O)C2CCCCC2)c(OC)cc1Cl,-0.4,1.3,1.5,0.8,1.3,104.6*,13.9,9.2
COc1ccc(N2CCN(c3cc(C)c4cccc(C)c4n3)CC2)cc1,-14.6,-0.7,1.8,-20.8,1.4,129.3*,94.7*,12.8*
Cc1nc([N+](=O)[O-])c(Br)n1CC(=O)c1ccccc1,1.5,4.8,-0.1,0.9,1.2,-3.4,.,.
COc1ccc(N=Cc2c(O)[nH]c3ccccc23)cc1,3.5,-4.3,3.5,5.2,-42.4,128.9*,66.5*,17.5*
Cc1cccc(NS(=O)(=O)c2ccc(C)c(C(=O)NC3CCN(Cc4ccccc4)CC3)c2)c1,.,.,-2.9,.,-29.9,.,.,.
Cc1onc(-c2c(Cl)cccc2Cl)c1C(O)c1ccccc1 (centres undefined),-3.1,3.0,-1.1,-0.2,2.3,3.3,.,.
Cc1cccc(-n2cnc3sc(C)c(C)c3c2=O)c1,3.7,1.2,1.6,2.2,0.2,-0.1,.,.
COc1cc(/C=N/Nc2nc(Nc3ccccc3)nc(-n3nc(C)cc3C)n2)cc(OC)c1OC,1.9,?,-5.2,3.8,0.0,79.6*,67.8*,26.0*
Cc1ccc2nc(-c3ccc(O)cc3)c(Nc3ccc4c(c3)OCCO4)n2c1,-0.6,-100.1,0.5,10.4,-14.8,2.5,.,.
Cc1cccc(-c2cc3nc(-c4ccccc4)cc(=O)n3[nH]2)c1,3.9,-10.1,4.3,-1.4,-5.1,89.1*,104.8*,33.8*
CCN(C[C@H]1N[C@@](Cc2ccccc2)(C(=O)OC)[C@H]2C(=O)N(Cc3ccccc3)C(=O)[C@@H]12)S(=O)(=O)c1ccc(OC)cc1,.,9.3,-4.7,.,-1.3,1.9,.,.
O=C(CSc1nnnn1-c1ccccc1)NCC1(N2CCCCC2)CCCCC1,.,-6.6,3.6,.,-1.0,-1.1,.,.
COC1OC2COC(c3ccccc3)OC2C(O)C1NC(C)=O (centres undefined),.,.,0.5,.,-0.4,.,.,.
COc1ccc(Nc2nc(-c3cccnc3)cs2)c(OC)c1,.,0.9,3.9,-9.0,2.3,.,.,.
Cc1ccc[n+](CC(=O)Nc2cccc([N+](=O)[O-])c2)c1,1.5,-3.3,2.6,-2.5,-0.5,2.1,.,.
Cc1ccc(C(=O)c2sc3c(c2N)c(=O)[nH]c(=O)n3CCc2ccccc2)cc1,0.9,-4.6,4.0,-3.7,-6.1,86.0*,92.5*,42.4*
O=c1cc(-c2ccc3c(c2)OCO3)oc2ccccc12,4.1,-3.1,5.3,5.5,-0.9,104.4*,142.5*,79.1*
COc1cc(NC(=S)Nc2ncccc2C)cc(OC)c1OC,-2.1,-0.4,4.3,0.6,-1.3,105.8*,92.5*,67.2*
COc1ccc(C(O)c2ncc(C(F)(F)F)cc2Cl)cc1 (centres undefined),-3.9,3.0,2.4,1.3,3.1,0.9,.,.
Cn1ncc(Cl)c1C(=O)Nc1ccc(Cl)cn1,-1.6,-7.3,0.4,-3.2,-1.2,143.4*,129.0*,29.3*
O=C(Nc1ccc(C(=O)N2CCCCC2)cc1)Nc1cccc(Cl)c1,-1.3,9.5,6.4,5.1,2.3,6.1,.,.
O=c1[nH]c(-[n+]2ccc3ccccc3c2)c(/C=N/N=C(\[O-])c2ccccc2)s1,0.1,2.3,5.1,19.3,-20.7,83.7*,49.7*,20.4*
SMILES,CTSL1 counter,HDAC3 inh,FXN GAA850 act,PfM18AAP inh,SENP1 FRET inh,AHR act,AHR act confirm,PXR act counter
CC(=O)Nc1ccc(/C=C/c2nc(-c3ccccc3O)n[nH]2)cc1,7.1,6.6,7.0,18.8,-0.6,80.5*,103.8*,7.0
CC1=NN(C(N)=S)C(=O)C1N=Nc1ccccc1[N+](=O)[O-] (centres undefined),.,.,0.5,.,2.9,.,.,.
Cc1cc(CC(C)C)n(-c2nc3ccccc3c(=O)n2OCc2ccccc2)n1,2.3,12.2,-3.1,9.9,0.2,87.0*,99.5*,74.2*
Cc1c(NC(=O)c2ccc(NC(=O)C3CC3)cc2)cccc1C(=O)O,-0.9,0.9,-0.3,-1.7,0.9,-5.9,.,.
Cc1nc(NC(=O)CC(C)C)sc1-c1csc(Nc2ccc(Cl)cc2)n1,12.2,2.3,0.6,5.1,-13.1,92.3*,95.5*,20.0*
CCC(=O)Nc1ccc(NC(=O)c2c(C)nc3ccccn23)cc1,3.0,.,-1.0,-5.8,2.1,2.2,.,.
Cc1cc2nc(C)n3c4ccccc4nc3n2n1,-1.1,4.3,-1.1,1.6,3.3,84.7*,126.7*,12.7*
O=C1CCCCc2cc(O)c(O)cc21,.,.,1.7,.,2.6,.,.,.
Cc1cc(C)nc(N/N=C/c2cccc3ccccc23)n1,4.0,1.9,3.9,8.2,-2.7,89.2*,31.7,33.9*
CCNC(=O)C(=O)NCC1OCCCN1S(=O)(=O)c1cccs1 (centres undefined),2.0,-0.8,2.4,-1.6,2.5,-0.1,.,.
Cc1nc(-c2ccccn2)sc1C(=O)Nc1ccc(Cl)c(Cl)c1,-2.4,2.6,1.6,-2.2,-0.1,108.6*,57.1*,39.6*
COc1cccc(-n2c(SCC(=O)NCCC3=CCCCC3)nc3n[nH]c(C)c3c2=N)c1,-0.3,12.5,.,1.9,.,82.3*,91.0*,160.8*
COc1ccc(C(=O)Nc2ccccc2-c2nnn(CC(=O)NCc3ccco3)n2)cc1,5.7,1.7,-1.1,-0.9,-0.6,103.2*,-0.9,25.8*
CCNC(=O)N(C)c1c(CC)nc2ccc(C(=O)N3CCN(S(=O)(=O)CC)CC3)cn12,.,.,0.0,.,-0.1,.,.,.
O=S(=O)(c1ccccc1)c1cnc(-c2ccccc2)nc1N1CCCCC1,6.3,4.1,1.9,6.2,1.8,-0.4,.,.
CCN(CC)S(=O)(=O)c1cccc(C(=O)OCC(=O)Nc2ccc3c(c2)c2ccccc2n3CC)c1,4.3,5.5,1.3,-6.7,24.1,83.1*,80.3*,32.8*
NC(=O)C1(NC2CCCCC2)CCN(Cc2ccccc2)CC1,.,.,0.3,.,-1.6,.,.,.
CC(C)Cn1c(=S)[nH]c2cc(C(=O)O)ccc2c1=O,0.2,-0.4,1.8,15.8,0.4,0.1,.,.
O=C(N/N=C/c1ccc(-c2ccccc2[N+](=O)[O-])o1)c1cncc(Br)c1,-0.1,4.7,0.9,14.3,-6.8,83.3*,76.2*,.
CC1CCN(C(=O)C(C)NCc2ccc(F)cc2)CC1 (centres undefined),-0.7,2.9,0.8,1.7,0.4,-0.1,.,.

# Source: PubChem BioAssay
